Reference: ChEMBL document CHEMBL2311525, “Design, synthesis, and pharmacological properties of new heteroarylpyridine/heteroarylpyrimidine derivatives as CB(2) cannabinoid receptor partial agonists” (J Med Chem, 2013)

Key:
[1] = target: T1, Cannabinoid receptor 2 (Homo sapiens, UniProt P34972); experiment: Displacement of [3H]CP-55,940 from human recombinant CB2 receptor expressed in CHO cell membranes after 60 mins by scintillation counting analysis
[2] = species: Homo sapiens; experiment: Selectivity index, ratio of Ki for human recombinant CB1 receptor to Ki for human recombinant CB2 receptor
[3] = target: Cannabinoid receptor 1 (Rattus norvegicus, UniProt P20272); experiment: Displacement of [3H]CP-55,940 from Sprague-Dawley rat brain CB1 receptor by scintillation counting analysis
Outline: (§1)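 Male Sprague-Dawley rat brain membranes, prepared by spinning at 2000g and then 40000g, in 50 mM Tris-HCl with 1 mM EDTA, 3 mM MgCl2 and 0.5% fatty-acid-free BSA, pH 7.4. Incubated with 1.0 nM [3H]CP-55,940, 40 μg protein/100 μL and test compound at 1 nM–10 μM. Filtered on GF/C. Ki by Cheng–Prusoff, n = 4.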

[4] = target: T2, Cannabinoid receptor 2 (Rattus norvegicus, UniProt Q9QZN9); experiment: Displacement of [3H]CP-55,940 from Sprague-Dawley rat spleen CB2 receptor by scintillation counting analysis
T2 sequence (Q9QZN9 whole entry): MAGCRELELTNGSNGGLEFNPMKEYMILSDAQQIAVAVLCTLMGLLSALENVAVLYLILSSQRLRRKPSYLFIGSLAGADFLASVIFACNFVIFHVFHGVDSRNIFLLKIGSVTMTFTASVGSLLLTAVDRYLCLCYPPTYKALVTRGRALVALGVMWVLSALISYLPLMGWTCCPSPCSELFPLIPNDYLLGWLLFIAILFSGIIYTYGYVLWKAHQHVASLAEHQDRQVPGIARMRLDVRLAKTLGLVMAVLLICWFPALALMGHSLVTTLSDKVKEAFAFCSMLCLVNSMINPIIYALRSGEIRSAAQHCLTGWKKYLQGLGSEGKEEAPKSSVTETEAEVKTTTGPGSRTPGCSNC
Outline: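 Male Sprague-Dawley rat spleen membranes, prepared by spinning at 2000g and then 40000g, in 50 mM Tris-HCl with 1 mM EDTA, 3 mM MgCl2 and 0.5% fatty-acid-free BSA, pH 7.4. Filtered on GF/C.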

[5] = target: T1, Cannabinoid receptor 2; experiment: Agonist activity at human CB2 receptor expressed in CHO cells assessed as forskolin-stimulated [3H]cyclic-AMP accumulation by scintillation counting analysis; type: functional, cell-based
[6] = target: T3, Cannabinoid receptor 1 (Homo sapiens, UniProt P21554); experiment: Displacement of [3H]CP-55,940 from human recombinant CB1 receptor expressed in CHO cell membranes after 90 mins by scintillation counting analysis
[7] = target: T1, Cannabinoid receptor 2; experiment: Agonist activity at human CB2 receptor expressed in CHO cells assessed as forskolin-stimulated [3H]cyclic-AMP accumulation by scintillation counting analysis relative to WIN 55,212-2; type: functional, cell-based
Outline: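 CHO cells stably expressing human CB2, 1 × 10^6 cells/assay, in buffered saline (10 mM MgCl2, 5 mM glucose, 5 mM HEPES, pH 7.4, 37 °C) with 0.5 mM Ro 20-1724. Preincubated 10 min at 37 °C, then tested with 1 μM forskolin. Stopped with cold 6% TCA and ether-extracted. cAMP read by [3H]cAMP competition binding to beef adrenal binding protein with charcoal separation.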

[8] = target: Cannabinoid receptor 1 (Rattus norvegicus) (UniProt P20272); experiment: Displacement of [3H]CP-55,940 from Sprague-Dawley rat brain CB1 receptor at 1 to 10000 nM by scintillation counting analysis; outline: as §1
[9] = target: T3, Cannabinoid receptor 1; experiment: Displacement of [3H]CP-55,940 from human recombinant CB1 receptor expressed in CHO cell membranes at 1 to 10000 nM after 90 mins by scintillation counting analysis
Outline: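 Membranes from CHO cells expressing hCB1, spun at 100000g, in 50 mM Tris-HCl with 0.5% BSA, 5 mM MgCl2 and 2.5 mM EDTA, pH 7.4. Incubated with 0.5 nM [3H]CP-55,940 and compound at 1 nM–10 μM for 90 min at 30 °C. Filtered on GF/C and counted. Ki by Cheng–Prusoff, n = 4.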

T1 sequence (P34972 whole entry): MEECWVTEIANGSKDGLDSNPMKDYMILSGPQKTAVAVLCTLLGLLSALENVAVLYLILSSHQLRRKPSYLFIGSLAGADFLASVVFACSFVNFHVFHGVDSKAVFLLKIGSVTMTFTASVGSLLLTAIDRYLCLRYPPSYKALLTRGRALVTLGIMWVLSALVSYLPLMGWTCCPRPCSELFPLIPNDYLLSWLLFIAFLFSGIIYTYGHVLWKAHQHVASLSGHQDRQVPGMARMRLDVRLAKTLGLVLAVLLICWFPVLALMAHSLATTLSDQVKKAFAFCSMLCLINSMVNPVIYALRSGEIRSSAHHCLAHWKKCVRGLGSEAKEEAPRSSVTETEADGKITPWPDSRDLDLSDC
Sequence of Cannabinoid receptor 1 (Rattus norvegicus, UniProt P20272) (P20272 whole entry): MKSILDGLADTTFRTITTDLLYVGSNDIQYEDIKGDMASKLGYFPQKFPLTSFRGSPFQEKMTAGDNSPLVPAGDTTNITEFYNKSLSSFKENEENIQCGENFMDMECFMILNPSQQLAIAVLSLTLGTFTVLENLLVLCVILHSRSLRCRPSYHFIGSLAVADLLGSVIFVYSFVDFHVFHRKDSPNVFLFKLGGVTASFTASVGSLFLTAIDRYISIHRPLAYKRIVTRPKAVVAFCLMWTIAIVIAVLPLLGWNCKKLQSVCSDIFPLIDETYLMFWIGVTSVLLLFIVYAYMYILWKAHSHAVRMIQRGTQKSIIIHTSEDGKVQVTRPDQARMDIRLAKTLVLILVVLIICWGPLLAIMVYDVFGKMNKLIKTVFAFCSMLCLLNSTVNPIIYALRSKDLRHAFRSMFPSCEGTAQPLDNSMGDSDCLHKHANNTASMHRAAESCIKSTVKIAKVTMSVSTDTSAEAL
T3 sequence (P21554 whole entry): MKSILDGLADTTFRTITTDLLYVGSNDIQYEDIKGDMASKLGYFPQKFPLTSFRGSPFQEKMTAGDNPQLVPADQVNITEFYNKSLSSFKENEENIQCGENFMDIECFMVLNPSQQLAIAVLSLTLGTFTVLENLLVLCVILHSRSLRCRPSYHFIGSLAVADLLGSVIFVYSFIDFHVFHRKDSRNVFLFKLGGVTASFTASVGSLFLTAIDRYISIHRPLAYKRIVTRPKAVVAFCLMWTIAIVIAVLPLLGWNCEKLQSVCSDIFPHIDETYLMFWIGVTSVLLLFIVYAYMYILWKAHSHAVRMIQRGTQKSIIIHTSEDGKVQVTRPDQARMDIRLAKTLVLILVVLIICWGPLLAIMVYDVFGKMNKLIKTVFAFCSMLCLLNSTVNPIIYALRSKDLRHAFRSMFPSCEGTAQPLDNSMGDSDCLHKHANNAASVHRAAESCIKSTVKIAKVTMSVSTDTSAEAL
Sequence of Cannabinoid receptor 1 (Rattus norvegicus) (P20272 whole entry): as the sequence (P20272 whole entry) above

`CCCCCn1cc(C(=O)NC23CC4CC(CC(C4)C2)C3)c(=O)c2cnn(C)c21` gave a Ki [1] of 11.6 nM, a Ratio Ki [2] of 432 and a Ki [3] of 5340 nM. The Ki [4] was 13.3 nM, the EC50 [5] was 41 nM and the Ki [6] was 4750 nM. The Emax [7] was 67%.

In the case of `CCCCCn1cc(C(=O)NC2CCCCC2)c(=O)c2c(-c3ccc(Cl)cc3)nn(C)c21`, the Ki [1] is reported as 3620 nM, the Ratio Ki [2] is reported as > 2.8 and the Ki [3] is reported as > 10000 nM. For the same molecule, the Ki [4] was 5020 nM, the Ki [6] was > 10000 nM and the inhibition [8] was 15%. For the same molecule, the inhibition [9] was 22%.

`CCCCCn1cc(C(=O)NC23CC4CC(CC(C4)C2)C3)c(=O)c2c(CC)nn(C)c21` gave a Ki [1] of 37 nM, a Ratio Ki [2] of 12 and a Ki [3] of 2670 nM. The Ki [4] was 97 nM, the EC50 [5] was 162 nM and the Ki [6] was 440 nM. It also gave an Emax [7] of 51%.

In the case of `Cc1nn(C)c2c1c(=O)c(C(=O)NC1CCCCC1)cn2Cc1ccccc1`, the Ki [1] is reported as 956 nM, the Ratio Ki [2] is reported as 4.4 and the Ki [3] is reported as 4560 nM. The Ki [4] was 1100 nM, the EC50 [5] was 3820 nM and the Ki [6] was 4250 nM. For the same molecule, the Emax [7] was 36%.

In the case of `CCCCCn1cc(C(=O)NC2CCCCC2)c(=O)c2c(C)noc21`, the Ki [1] is reported as 8.74 nM, the Ratio Ki [2] is reported as 17.7 and the Ki [3] is reported as 187 nM. For the same molecule, the Ki [4] was 38 nM, the EC50 [5] was 14.3 nM and the Ki [6] was 155 nM. For the same molecule, the Emax [7] was 98%.

For `CCCCn1cc(C(=O)NC2CCCCC2)c(=O)c2c(C)nn(C)c21`, the Ki [1] was 138 nM, the Ratio Ki [2] was 9.1 and the Ki [3] was 1530 nM. For the same molecule, the Ki [4] was 145 nM, the EC50 [5] was 1890 nM and the Ki [6] was 1260 nM. It also gave an Emax [7] of 38%.

Molecule `CCCCCn1cc(C(=O)NC2CCCCCC2)c(=O)c2c(C)csc21` has a Ki [1] of 6.95 nM, a Ratio Ki [2] of 7.5 and a Ki [3] of 67 nM. It also gave a Ki [4] of 8.23 nM, an EC50 [5] of 65 nM and a Ki [6] of 52 nM. For the same molecule, the Emax [7] was -95%.

`CCCCCn1cc(C(=O)NC23CC4CC(CC(C4)C2)C3)c(=O)c2c(C(C)(C)C)nn(C)c21` gave a Ki [1] of 363 nM, a Ratio Ki [2] of 10 and a Ki [3] of 3430 nM. The Ki [4] was 417 nM, the EC50 [5] was 1760 nM and the Ki [6] was 3750 nM. The Emax [7] was 43%.

For `CCCCCn1cc(C(=O)NC2CCCCCC2)c(=O)c2c(C)nn(C)c21`, the Ki [1] was 11.2 nM, the Ratio Ki [2] was 23 and the Ki [3] was 1620 nM. The Ki [4] was 35 nM, the EC50 [5] was 51 nM and the Ki [6] was 252 nM. It also gave an Emax [7] of 65%.

`CCCCCn1cc(C(=O)NC23CC4CC(CC(C4)C2)C3)c(=O)c2c(C)csc21` showed a Ki [1] of 1.12 nM, a Ratio Ki [2] of 12.5 and a Ki [3] of 16.5 nM. For the same molecule, the Ki [4] was 1.25 nM, the EC50 [5] was 31 nM and the Ki [6] was 13.7 nM. For the same molecule, the Emax [7] was -167%.

`CCCCCn1cc(C(=O)NC23CC4CC(CC(C4)C2)C3)c(=O)c2c(C)c(C)sc21` gave a Ki [1] of 3.27 nM, a Ratio Ki [2] of 15.9 and a Ki [3] of 52 nM. It also gave a Ki [4] of 4.26 nM, an EC50 [5] of 34 nM and a Ki [6] of 43 nM. The Emax [7] was -178%.

With `CCCCCn1cc(C(=O)NC2CCCCC2)c(=O)c2c(C)csc21` the Ki [1] was 12.3 nM, the Ratio Ki [2] was 7.2 and the Ki [3] was 98 nM. The Ki [4] was 14.8 nM, the EC50 [5] was 107 nM and the Ki [6] was 86 nM. It also gave an Emax [7] of -64%.

In the case of `CCCCCCn1cc(C(=O)NC2CCCCC2)c(=O)c2c(C)nn(C)c21`, the Ki [1] is reported as 325 nM, the Ratio Ki [2] is reported as 12 and the Ki [3] is reported as 3220 nM. It also gave a Ki [4] of 480 nM, an EC50 [5] of 1200 nM and a Ki [6] of 3870 nM. The Emax [7] was 27%.

`CCCCCn1cc(C(=O)NC2CCCCC2)c(=O)c2c(C)nn(C)c21` gave a Ki [1] of 85 nM, a Ratio Ki [2] of 5.9 and a Ki [3] of 1420 nM. It also gave a Ki [4] of 100 nM, an EC50 [5] of 323 nM and a Ki [6] of 500 nM. It also gave an Emax [7] of 52%.

`CCCCCn1cc(C(=O)NC2CCCCCC2)c(=O)c2c(C)noc21` gave a Ki [1] of 18.5 nM, a Ratio Ki [2] of 7.8 and a Ki [3] of 184 nM. The Ki [4] was 50 nM, the EC50 [5] was 35 nM and the Ki [6] was 145 nM. The Emax [7] was 99%.

Molecule `CCCCCn1cc(C(=O)NC23CC4CC(C)(CC(C)(C4)C2)C3)c(=O)c2c(C)nn(C)c21` has a Ki [1] of 9.83 nM, a Ratio Ki [2] of 107 and a Ki [3] of 3260 nM. For the same molecule, the Ki [4] was 16.7 nM, the EC50 [5] was 45 nM and the Ki [6] was 1050 nM. For the same molecule, the Emax [7] was 71%.
